# Data taken from ChEMBL document CHEMBL4699542, “Design and synthesis of novel methoxypyridine-derived gamma-secretase modulators” (Bioorg Med Chem, 2020).
# Assays:
# [1] = Metabolic stability in mouse liver microsomes assessed as parent compound remaining at 1 uM incubated for 30 mins; format: ADME, Microsome; details: 0.5 h
# How it was run: (§1)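 Test compound at 1 μM incubated 30 min with human, rat or mouse liver microsomes (1 mg/mL); parent remaining expressed as %.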
# Cytochrome P450 3A4 = Cytochrome P450 3A4 (Homo sapiens, UniProt P08684); test: Inhibition of recombinant CYP3A4 (unknown origin) by fluorescence-based assay; format: ADME
# [2] = Ratio of drug concentration in CD-1 mouse brain to plasma at 5 mg/kg, po measured after 1 hr; format: ADME, organism-based
# How it was run: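 Male CD-1 mice dosed once iv (1 mg/kg) or by oral gavage (5 mg/kg). Brain and plasma collected 1 h post dose (n=3/timepoint). Drug levels by HPLC/MS/MS; brain/plasma ratio calculated from these levels.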
# [3] = Half life in CD-1 mouse at 5 mg/kg, po administered as single dose measured up to 24 hrs; format: ADME, organism-based; details: in vivo
# How it was run: (§2)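 Male CD-1 mice, 6–8 weeks old, single dose by tail vein (1 mg/kg, 3% NMP/45% PEG300/12% ethanol/40% water) or oral gavage (5 mg/kg, 5% NMP/95% PEG300). Retro-orbital plasma sampled 0.083 (iv only) to 24 h, n=3/timepoint, and analysed by HPLC/MS/MS. Non-compartmental analysis. Half-life taken from the terminal phase using ≥3 non-zero points after Tmax.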
# [4] = Apparent permeability from apical to basolateral membrane in MDCK-MDR1 cells; format: ADME, cell-based, Canis lupus familiaris; details: dog
# How it was run: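 Apical-to-basolateral apparent permeability (×10⁻⁶ cm/s) measured across MDR1-MDCK cell monolayers.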
# [5] = Cmax in CD-1 mouse at 1 mg/kg, iv administered as single dose measured up to 24 hrs; format: ADME, organism-based; parameters: route intravenous, dose 1 mg/kg, time <=24; details: in vivo; how it was run: as §2
# [6] = biological target: Voltage-gated inwardly rectifying potassium channel KCNH2 (Homo sapiens, UniProt Q12809); test: Inhibition of human ERG expressed in HEK293 cells by patch clamp assay; format: cell-based
# [7] = Half life in CD-1 mouse at 1 mg/kg, iv administered as single dose measured up to 24 hrs; format: ADME, organism-based; details: mouse, in vivo, 1 mg/kg, 24 h; how it was run: as §2
# [8] = Tmax in CD-1 mouse at 5 mg/kg, po administered as single dose measured up to 24 hrs; format: ADME, organism-based; details: in vivo
# How it was run: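 Male CD-1 mice, 6–8 weeks old, single oral gavage dose in 5% NMP/95% PEG300. Plasma (K3EDTA, retro-orbital, under isoflurane) taken at 0.25, 0.5, 1, 2, 4, 8 and 24 h, n=3/timepoint, analysed by HPLC/MS/MS. Non-compartmental extravascular analysis (Model 200); Tmax taken directly from the data.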
# Cytochrome P450 2C19 = Cytochrome P450 2C19 (Homo sapiens, UniProt P33261); test: Inhibition of recombinant CYP2C19 (unknown origin) by fluorescence-based assay; format: ADME
# How it was run: (§3)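 Recombinant CYP isoforms (five tested) screened for inhibition in fluorescence-based assays; IC50 in μM.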
# Cytochrome P450 2D6 = Cytochrome P450 2D6 (Homo sapiens, UniProt P10635); test: Inhibition of recombinant CYP2D6 (unknown origin) by fluorescence-based assay; format: ADME; how it was run: as §3
# [9] = Metabolic stability in rat liver microsomes assessed as parent compound remaining at 1 uM incubated for 30 mins; format: ADME, Microsome; details: 0.5 h; how it was run: as §1
# [10] = Cmax in CD-1 mouse at 5 mg/kg, po administered as single dose measured up to 24 hrs; format: ADME, organism-based; parameters: route oral, dose 5 mg/kg, time <=24; details: in vivo; how it was run: as §2
# [11] = Efflux ratio of apparent permeability from basolateral to apical membrane over apical to basolateral membrane in MDCK-MDR1 cells; format: ADME, cell-based, Canis lupus familiaris; details: dog
# How it was run: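 Calculated as B-A/A-B apparent permeability ratio across MDR1-MDCK cell monolayers; A-B permeability expressed as ×10⁻⁶ cm/s.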
# [12] = Tmax in CD-1 mouse at 1 mg/kg, iv administered as single dose measured up to 24 hrs; format: ADME, organism-based; details: in vivo
# How it was run: (§4)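 Male CD-1 mice, 6–8 weeks old, single tail-vein dose in 3% NMP/45% PEG300/12% ethanol/40% sterile water. Retro-orbital plasma (K3EDTA) taken at 0.083, 0.25, 0.5, 1, 2, 4, 8 and 24 h, n=3/timepoint, analysed by HPLC/MS/MS. Non-compartmental analysis (Model 201, uniform weighting); Tmax read directly from the data.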
# [13] = Ratio of drug concentration in CD-1 mouse brain to plasma at 0.4 mg/kg, iv measured after 1 hr; format: ADME, organism-based
# Gamma-secretase = test: Modulation of gamma secretase in human SH-SY5Y cells overexpressing wild type APP751 assessed as inhibition of amyloid beta (35 to 42 residues) formation incubated for overnight by ELISA; format: cell-based
# How it was run: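 SHSY5Y-APP751 cells plated at 75K/well and incubated overnight at 37 °C, then treated 24 h over 10 concentrations ([…]–10 μM, 1:3.16 steps, in duplicate). Medium Aβ42 measured by sandwich ELISA (Aβ35–42 capture, AP-conjugated Aβ1–12 detection, CDP-Star luminescence) against an Aβ42 standard curve.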
# [14] = AUClast in CD-1 mouse at 5 mg/kg, po administered as single dose measured up to 24 hrs; format: ADME, organism-based; parameters: route oral, dose 5 mg/kg, time <=24; details: in vivo; how it was run: as §2
# [15] = AUClast in CD-1 mouse at 1 mg/kg, iv administered as single dose measured up to 24 hrs; format: ADME, organism-based; parameters: route intravenous, dose 1 mg/kg, time <=24; details: in vivo; how it was run: as §2
# Cytochrome P450 2C9 = Cytochrome P450 2C9 (Homo sapiens, UniProt P11712); test: Inhibition of recombinant CYP2C9 (unknown origin) by fluorescence-based assay; format: ADME; how it was run: as §3
# [16] = Kinetic aqueous solubility of the compound in pH 7.4 PBS buffer by UV/Visible absorbance analysis; format: physicochemical; details: read-out: Kinetic_solubility
# How it was run: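 Kinetic solubility determined in PBS at pH 7.4 by UV/Vis absorbance, reported in μM.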
# [17] = Metabolic stability in human liver microsomes assessed as parent compound remaining at 1 uM incubated for 30 mins; format: ADME, Microsome; details: microsomes, 0.5 h, 1 µM; how it was run: as §1
# [18] = Volume of distribution at steady state in CD-1 mouse at 1 mg/kg, iv administered as single dose measured up to 24 hrs; format: ADME, organism-based; details: in vivo; how it was run: as §4
# Cytochrome P450 1A2 = biological target: T1, Cytochrome P450 1A2 (Homo sapiens, UniProt P05177); test: Inhibition of recombinant CYP1A2 (unknown origin) by fluorescence-based assay; format: ADME; how it was run: as §3
# T1 sequence (P05177 whole entry): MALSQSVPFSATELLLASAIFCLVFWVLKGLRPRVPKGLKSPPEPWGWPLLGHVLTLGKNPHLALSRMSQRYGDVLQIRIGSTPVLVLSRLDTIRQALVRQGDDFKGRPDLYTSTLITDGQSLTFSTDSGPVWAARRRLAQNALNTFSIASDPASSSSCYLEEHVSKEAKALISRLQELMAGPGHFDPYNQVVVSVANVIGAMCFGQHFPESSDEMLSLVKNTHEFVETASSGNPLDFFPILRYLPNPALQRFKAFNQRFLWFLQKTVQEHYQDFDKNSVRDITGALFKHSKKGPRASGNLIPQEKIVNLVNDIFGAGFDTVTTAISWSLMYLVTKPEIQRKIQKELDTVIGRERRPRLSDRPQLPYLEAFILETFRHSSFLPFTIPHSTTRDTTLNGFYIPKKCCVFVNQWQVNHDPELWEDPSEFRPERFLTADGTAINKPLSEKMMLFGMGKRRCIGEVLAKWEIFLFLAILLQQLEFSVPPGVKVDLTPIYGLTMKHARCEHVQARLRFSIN
# [19] = Oral bioavailability in CD-1 mouse at 5 mg/kg administered as single dose measured up to 24 hrs; format: ADME, organism-based; details: in vivo
# How it was run: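 CD-1 mouse PK after single iv (1 mg/kg) and oral gavage (5 mg/kg) dosing, with plasma sampled to 24 h (n=3/timepoint) and measured by HPLC/MS/MS. F(%) = (AUC0-inf po × Dose iv)/(AUC0-inf iv × Dose po) × 100.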
# [20] = AUC infinity in CD-1 mouse at 1 mg/kg, iv administered as single dose measured up to 24 hrs; format: ADME, organism-based; parameters: route intravenous, dose 1 mg/kg, time <=24; details: in vivo; how it was run: as §2
# Sequence of Cytochrome P450 2C19 (P33261 whole entry, canonical isoform): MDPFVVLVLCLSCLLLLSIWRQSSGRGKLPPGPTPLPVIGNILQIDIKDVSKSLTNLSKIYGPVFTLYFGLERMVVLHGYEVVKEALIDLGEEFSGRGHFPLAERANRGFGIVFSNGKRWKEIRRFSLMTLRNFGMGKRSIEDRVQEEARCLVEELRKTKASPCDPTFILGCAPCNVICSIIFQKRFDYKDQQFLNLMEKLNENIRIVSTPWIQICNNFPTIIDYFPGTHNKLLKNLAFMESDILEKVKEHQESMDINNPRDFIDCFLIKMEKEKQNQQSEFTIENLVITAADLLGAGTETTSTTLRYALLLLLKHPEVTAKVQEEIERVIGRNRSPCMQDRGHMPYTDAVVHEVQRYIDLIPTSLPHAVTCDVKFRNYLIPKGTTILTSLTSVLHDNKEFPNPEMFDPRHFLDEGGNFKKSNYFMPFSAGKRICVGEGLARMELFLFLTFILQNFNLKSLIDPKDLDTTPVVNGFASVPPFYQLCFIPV
# Sequence of Cytochrome P450 2C9 (P11712 whole entry): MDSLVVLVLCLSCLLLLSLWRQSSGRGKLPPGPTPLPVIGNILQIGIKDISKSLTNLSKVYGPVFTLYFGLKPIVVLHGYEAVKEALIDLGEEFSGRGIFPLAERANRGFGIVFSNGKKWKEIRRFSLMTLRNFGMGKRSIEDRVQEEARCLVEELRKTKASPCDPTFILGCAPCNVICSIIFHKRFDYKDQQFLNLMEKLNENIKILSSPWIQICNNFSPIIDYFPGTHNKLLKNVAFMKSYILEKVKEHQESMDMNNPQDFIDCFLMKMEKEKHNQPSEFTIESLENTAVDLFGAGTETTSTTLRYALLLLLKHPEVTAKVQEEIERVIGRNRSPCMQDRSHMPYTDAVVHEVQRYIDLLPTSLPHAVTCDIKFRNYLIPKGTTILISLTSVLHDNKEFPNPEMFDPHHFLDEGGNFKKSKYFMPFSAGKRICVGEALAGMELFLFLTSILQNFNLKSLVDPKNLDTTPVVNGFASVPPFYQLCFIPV
# Sequence of Voltage-gated inwardly rectifying potassium channel KCNH2 (Q12809 whole entry): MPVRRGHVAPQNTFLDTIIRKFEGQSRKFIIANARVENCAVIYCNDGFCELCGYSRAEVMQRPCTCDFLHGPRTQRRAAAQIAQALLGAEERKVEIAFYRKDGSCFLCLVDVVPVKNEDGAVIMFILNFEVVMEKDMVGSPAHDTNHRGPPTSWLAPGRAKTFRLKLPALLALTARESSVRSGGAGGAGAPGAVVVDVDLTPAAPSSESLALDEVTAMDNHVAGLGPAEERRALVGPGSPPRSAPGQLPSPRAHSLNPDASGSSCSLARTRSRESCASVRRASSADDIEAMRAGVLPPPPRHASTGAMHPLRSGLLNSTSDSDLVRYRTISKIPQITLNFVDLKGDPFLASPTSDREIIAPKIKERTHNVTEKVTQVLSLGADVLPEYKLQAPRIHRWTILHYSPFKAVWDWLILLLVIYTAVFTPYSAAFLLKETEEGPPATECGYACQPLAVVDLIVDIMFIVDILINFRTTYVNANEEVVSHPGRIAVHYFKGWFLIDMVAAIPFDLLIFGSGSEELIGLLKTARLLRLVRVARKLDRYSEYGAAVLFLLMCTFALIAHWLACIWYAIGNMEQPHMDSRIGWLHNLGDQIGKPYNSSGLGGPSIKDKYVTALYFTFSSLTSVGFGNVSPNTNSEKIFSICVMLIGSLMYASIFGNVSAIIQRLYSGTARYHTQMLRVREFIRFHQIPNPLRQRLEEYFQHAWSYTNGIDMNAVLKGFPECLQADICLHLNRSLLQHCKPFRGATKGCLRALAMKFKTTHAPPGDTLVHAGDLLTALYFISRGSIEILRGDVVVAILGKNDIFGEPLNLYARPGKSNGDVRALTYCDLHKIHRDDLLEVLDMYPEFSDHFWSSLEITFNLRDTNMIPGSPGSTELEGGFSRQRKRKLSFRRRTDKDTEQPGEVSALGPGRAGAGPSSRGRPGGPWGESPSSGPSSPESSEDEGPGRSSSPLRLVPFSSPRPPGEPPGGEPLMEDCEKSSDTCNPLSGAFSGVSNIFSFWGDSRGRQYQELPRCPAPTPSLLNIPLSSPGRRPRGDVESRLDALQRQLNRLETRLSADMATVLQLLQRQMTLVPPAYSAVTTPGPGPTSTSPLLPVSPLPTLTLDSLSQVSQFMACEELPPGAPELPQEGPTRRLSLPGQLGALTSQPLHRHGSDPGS
# Sequence of Cytochrome P450 3A4 (P08684 whole entry): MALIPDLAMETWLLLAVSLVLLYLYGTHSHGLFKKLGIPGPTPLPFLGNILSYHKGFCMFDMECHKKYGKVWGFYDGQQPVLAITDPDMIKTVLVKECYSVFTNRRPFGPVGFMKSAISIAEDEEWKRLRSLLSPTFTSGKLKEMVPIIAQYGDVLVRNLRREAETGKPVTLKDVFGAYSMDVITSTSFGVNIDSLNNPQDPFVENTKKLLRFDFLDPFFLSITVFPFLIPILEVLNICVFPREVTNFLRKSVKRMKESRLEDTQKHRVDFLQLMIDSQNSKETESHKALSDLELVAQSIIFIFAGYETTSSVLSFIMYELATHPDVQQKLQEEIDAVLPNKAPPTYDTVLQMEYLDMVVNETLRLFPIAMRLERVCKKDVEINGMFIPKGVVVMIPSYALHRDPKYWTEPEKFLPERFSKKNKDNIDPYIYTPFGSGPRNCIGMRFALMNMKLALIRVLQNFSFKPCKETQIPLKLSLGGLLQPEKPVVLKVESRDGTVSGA
# Sequence of Cytochrome P450 2D6 (P10635 whole entry): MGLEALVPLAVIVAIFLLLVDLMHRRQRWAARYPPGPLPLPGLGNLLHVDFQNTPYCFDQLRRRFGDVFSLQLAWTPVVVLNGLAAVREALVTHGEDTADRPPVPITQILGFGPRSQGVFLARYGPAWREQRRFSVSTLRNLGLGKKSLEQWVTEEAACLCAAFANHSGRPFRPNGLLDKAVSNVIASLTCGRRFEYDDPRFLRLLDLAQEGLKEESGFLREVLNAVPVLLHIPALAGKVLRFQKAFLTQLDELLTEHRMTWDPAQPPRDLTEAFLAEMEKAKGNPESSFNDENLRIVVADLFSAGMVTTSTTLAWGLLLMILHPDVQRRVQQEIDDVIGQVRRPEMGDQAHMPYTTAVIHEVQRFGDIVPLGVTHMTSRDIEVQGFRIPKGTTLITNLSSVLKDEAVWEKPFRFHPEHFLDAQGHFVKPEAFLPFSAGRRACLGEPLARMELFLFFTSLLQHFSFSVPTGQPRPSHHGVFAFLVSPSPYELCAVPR
Compound,Stabilty [1] [%],IC50 (Cytochrome P450 3A4) [µM],BPR [2],Papp [4],Cmax [5] [ng/mL],IC50 [6] [µM],t1/2 [7] [h],Tmax [8] [h],IC50 (Cytochrome P450 2C19) [µM],IC50 (Cytochrome P450 2D6) [µM],Stabilty [9] [%],Cmax [10] [ng/mL],Ratio [11],Tmax [12] [min],BPR [13],IC50 (Gamma-secretase) [µM],IC50 (Cytochrome P450 2C9) [µM],solubility kinetic [16] [µM],Stabilty [17] [%],IC50 (Cytochrome P450 1A2) [µM],further results
COc1nc(-c2csc(Nc3c4c(nn3C)CCC4)n2)ccc1-n1cnc(C)c1,75,4.5,0.22,22.3 10^-6 cm/s,478,0.92,1.9,1,37,> 100,71,580,1.9,4.98,0.21,0.08,> 100,44,76,> 100,t1/2 [3]: 1.6 h; AUClast [14]: 2700 ng·h/mL; AUClast [15]: 723 ng·h/mL; Vdss [18]: 3.18 L/kg; F [19]: 74.6%
CCn1nc(C2(C)CC2)cc1Nc1nc(-c2ccc(-n3cnc(C)c3)c(OC)n2)cs1,81,4.1,0.57,18.5 10^-6 cm/s,384,12.3,3.84,2,> 100,> 100,73,592,1.3,4.98,0.62,0.032,> 100,6.7,67,> 100,AUC [20]: 1378 ng·h/mL; AUClast [14]: 3976 ng·h/mL; AUClast [15]: 1247 ng·h/mL; Vdss [18]: 3.609 L/kg; F [19]: 63.8%
CCn1nc2c(c1Nc1nc(-c3ccc(-n4cnc(C)c4)c(OC)n3)cs1)CCCCC2,15,11,,,,,,,85,> 100,41,,,,,0.032,37,4.3,0.1,> 100,
CCn1nc2c(c1Nc1nc(-c3ccc(-n4cnc(C)c4)c(OC)n3)cs1)C(C)CC2(C)C (racemic),21,1.5,,,,,,,33,> 100,38,,,,,0.072,35,9.2,12,> 100,
COc1nc(-c2csc(Nc3cc(C(C)(C)C)nn3CC(F)(F)F)n2)ccc1-n1cnc(C)c1,93,1,,,,,,,9,> 100,90,,,,,0.073,20,1.7,47,18,
COc1nc(-c2csc(Nc3c4c(nn3C(C)(C)C)CCCC4)n2)ccc1-n1cnc(C)c1,23,5.3,,14.8 10^-6 cm/s,,7.18,,,12,> 100,63,,0.9,,,0.071,47,34,19,9.1,
